The values that follow come from ChEMBL document CHEMBL3526081 (Drug Metab Dispos, 2011).

The subject of data set [1] is Liver microsome. In words: Drug metabolism in human liver microsomes assessed as 5beta-hydroxylcinobufagin formation at 100 uM at 37 degC after 30 mins by UFLC-ESI-MS analysis in presence of NADPH-generating system. In kind it is ADME. Conditions: 0.5 h. The essentials:
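CB (100 µM; acetonitrile ≤1% final) was incubated with pooled HLM (0.3 mg/ml) plus NADPH-generating system (1 mM NADP+, 10 mM glucose 6-phosphate, 1 unit/ml G6PDH, 4 mM MgCl2) in pH 7.4 phosphate buffer at 37°C for 30 min. Products were identified by UFLC-ESI-MS and quantified by UFLC-DAD at 294 nm.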

Data set [2] concerns Liver. In words: Ratio of Vmax/Km in Swiss-Hauschka (ICR) mouse liver microsomes assessed as 5beta-hydroxylcinobufaginn formation at 100 uM […] by UFLC-ESI-MS analysis. The class given is ADME. The settings on record: 0.5 h. (Microsomes from liver hold many membrane-bound enzymes, among them those of drug oxidation.)
Data set [3] concerns Liver. In words: Ratio of Vmax/Km in Swiss-Hauschka (ICR) mouse liver microsomes assessed as 1alpha-hydroxylcinobufagin formation at 100 uM […] by UFLC-ESI-MS analysis. Conditions: 0.5 h. The class given is ADME.
Data set [4] in a line: Drug metabolism in Swiss-Hauschka (ICR) mouse liver microsomes assessed as 1alpha-hydroxylcinobufagin formation at 100 uM at 37 degC after 30 mins by UFLC-ESI-MS analysis in presence of NADPH-generating system. In kind it is ADME. Conditions: 0.5 h. In outline: (§1)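 Liver microsomes (0.3 mg protein/ml) incubated with 100 µM substrate at 37°C for 30 min, in 100 mM potassium phosphate pH 7.4 with NADPH-generating system (1 mM NADP+, 10 mM glucose 6-phosphate, 1 unit/ml G6PDH, 4 mM MgCl2). Acetonitrile ≤1% final. Stopped with ice-cold acetonitrile and centrifuged. Metabolites identified by UFLC-ESI-MS and quantified by UFLC-DAD at 294 nm against authentic standard curves.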

Data set [5] can be described thus: Drug metabolism in Swiss-Hauschka (ICR) mouse liver microsomes assessed as 5beta-hydroxylcinobufaginn formation per mg of protein at 100 uM at 37 degC after 30 mins by UFLC-ESI-MS analysis. In kind it is ADME. Conditions: 0.5 h. The essentials:
as §1

Data set [6] can be described thus: Drug metabolism in Colony-bred Chinese Bama minipig liver microsomes assessed as 1alpha-hydroxylcinobufagin formation at 100 uM at 37 degC after 30 mins by UFLC-ESI-MS analysis in presence of NADPH-generating system. The class given is ADME, Sus scrofa. Conditions: pig, 0.5 h. In outline:
as §1

The test system of data set [7] is Liver microsome. The data set is described as follows: Drug metabolism in human liver microsomes assessed as 1alpha-hydroxylcinobufagin formation per mg of protein at 100 uM at 37 degC […] by UFLC-ESI-MS analysis. The class given is ADME. The settings on record: 0.5 h.
The test system of data set [8] is Liver microsome. The data set is described as follows: Drug metabolism in human liver microsomes assessed as 1alpha-hydroxylcinobufagin formation at 100 uM at 37 degC after 30 mins […] in presence of 2.5 uM 8-methoxypsoralen CYP2A6 inhibitor. The settings on record: 0.5 h. The class given is ADME.
The test system of data set [9] is Liver microsome. The data set is described as follows: Drug metabolism in human liver microsomes assessed as 1alpha-hydroxylcinobufagin formation at 100 uM at 37 degC after 30 mins by UFLC-ESI-MS analysis in presence of 50 uM clomethiazole CYP2E1 inhibitor. In kind it is ADME. The settings on record: 0.5 h. The essentials:
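Pooled human liver microsomes (10 donors, both sexes) in 100 mM potassium phosphate pH 7.4 were incubated with CB and a selective P450 inhibitor. Reaction was started with NADPH-generating system after 3 min preincubation at 37°C and stopped with ice-cold acetonitrile. Hydroxylated products were quantified by UFLC-DAD at 294 nm; three experiments in duplicate.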

Data set [10] is described as follows: Drug metabolism in Swiss-Hauschka (ICR) mouse liver microsomes assessed as 1alpha-hydroxylcinobufagin formation at 100 uM at 37 degC after 30 mins by UFLC-ESI-MS analysis in presence of 10 uM sulfaphenazole CYP2C9 inhibitor. In kind it is ADME. Conditions: 0.5 h. In outline:
(§2)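 Chemical inhibition: selective P450 inhibitors (furafylline, sulfaphenazole, ketoconazole) added to liver microsome incubations in 100 mM potassium phosphate pH 7.4 with NADPH-generating system at 37°C. Hydroxylated metabolite formation quantified by UFLC at 294 nm against standards. Mean ± S.D. of three experiments in duplicate.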

For data set [11], the system named is Liver microsome. In words: Drug metabolism in beagle dog liver microsomes assessed as 5beta-hydroxylcinobufagin formation at 100 uM at 37 degC after 30 mins by UFLC-ESI-MS analysis in presence of NADPH-generating system. In kind it is ADME, Canis lupus familiaris. The settings on record: 0.5 h. The essentials: as §1
A short description of data set [12]: Drug metabolism in cynomolgus monkey liver microsomes assessed as 1alpha-hydroxylcinobufagin formation at 100 uM at 37 degC after 30 mins by UFLC-ESI-MS analysis in presence of 10 uM furafylline CYP1A2 inhibitor. In kind it is ADME, Macaca fascicularis. Conditions: 0.5 h. The essentials: as §2
Data set [13] relates to Liver microsome. In words: Drug metabolism in beagle dog liver microsomes assessed as 5beta-hydroxylcinobufaginn formation per mg of protein at 100 uM at 37 degC after 30 mins by UFLC-ESI-MS analysis. The class given is ADME, Canis lupus familiaris. The settings on record: 0.5 h. The essentials: as §1
Data set [14] can be described thus: Drug metabolism in Colony-bred Chinese Bama minipig liver microsomes assessed as 1alpha-hydroxylcinobufagin formation at 100 uM at 37 degC after 30 mins by UFLC-ESI-MS analysis in presence of 10 uM sulfaphenazole CYP2C9 inhibitor. Conditions: pig, 0.5 h. In kind it is ADME, Sus scrofa. In outline: as §2
In data set [15] the test system is Liver microsome. In words: Drug metabolism in human liver microsomes assessed as 1alpha-hydroxylcinobufagin formation at 100 uM at 37 degC after 30 mins […] in presence of 1 uM ketoconazole CYP3A4 inhibitor. In kind it is ADME. The settings on record: 0.5 h.
Data set [16] is described as follows: Drug metabolism in Swiss-Hauschka (ICR) mouse liver microsomes assessed as 1alpha-hydroxylcinobufagin formation at 100 uM at 37 degC after 30 mins by UFLC-ESI-MS analysis in presence of 1 uM ketoconazole CYP3A4 inhibitor. The class given is ADME. The settings on record: 0.5 h. The essentials:
as §2

For data set [17], the system named is Liver microsome. The data set is described as follows: Drug metabolism in human liver microsomes assessed as 1alpha-hydroxylcinobufagin formation at 100 uM […] by UFLC-ESI-MS analysis. The class given is ADME. The settings on record: 0.5 h, read-out: Km(app).
A short description of data set [18]: Drug metabolism in cynomolgus monkey liver microsomes assessed as 1alpha-hydroxylcinobufagin formation per mg of protein at 100 uM at 37 degC after 30 mins by UFLC-ESI-MS analysis. The class given is ADME, Macaca fascicularis. Conditions: 0.5 h. The essentials: as §1
The nature of data set [19]: Drug metabolism in Colony-bred Chinese Bama minipig liver microsomes assessed as 1alpha-hydroxylcinobufagin formation per mg of protein at 100 uM at 37 degC after 30 mins by UFLC-ESI-MS analysis. Conditions: pig, 0.5 h. In kind it is ADME, Sus scrofa. The essentials:
as §1

Data set [20] in a line: Drug metabolism in Swiss-Hauschka (ICR) mouse liver microsomes assessed as dihydroxylcinobufagin formation at 100 uM at 37 degC after 30 mins by UFLC-ESI-MS analysis in presence of NADPH-generating system. The settings on record: 0.5 h. In kind it is ADME. In outline:
as §1

A short description of data set [21]: Drug metabolism in cynomolgus monkey liver microsomes assessed as 5beta-hydroxylcinobufagin formation at 100 uM at 37 degC after 30 mins by UFLC-ESI-MS analysis in presence of NADPH-generating system. In kind it is ADME, Macaca fascicularis. Conditions: 0.5 h. The essentials:
as §1

The test system of data set [22] is Liver microsome. The data set is described as follows: Drug metabolism in beagle dog liver microsomes assessed as 1alpha-hydroxylcinobufagin formation at 100 uM at 37 degC after 30 mins by UFLC-ESI-MS analysis in presence of 1 uM ketoconazole CYP3A4 inhibitor. Conditions: 0.5 h. The class given is ADME, Canis lupus familiaris. The essentials: as §2
For data set [23], the system named is Liver microsome. In words: Ratio of Vmax/Km in beagle dog liver microsomes assessed as 5beta-hydroxylcinobufaginn formation at 100 uM […] by UFLC-ESI-MS analysis. The settings on record: 0.5 h. In kind it is ADME, Canis lupus familiaris.
Data set [24] is described as follows: Drug metabolism in Colony-bred Chinese Bama minipig liver microsomes assessed as 1alpha-hydroxylcinobufagin formation at 100 uM at 37 degC after 30 mins by UFLC-ESI-MS analysis in presence of 10 uM furafylline CYP1A2 inhibitor. The class given is ADME, Sus scrofa. The settings on record: pig, 0.5 h. The essentials: as §2

What is called Vmax is the top rate of the reaction or transport when substrate is in excess. In general, Km refers to the concentration of substrate that gives half-maximal velocity. `CC(=O)O[C@H]1[C@H]2O[C@]23[C@@H]2CC[C@@H]4C[C@@H](O)CC[C@]4(C)[C@H]2CC[C@]3(C)[C@H]1c1ccc(=O)oc1` [CINOBUFAGIN]: the Drug metabolism entry in data set [1], in data set [4], in data set [6], in [8], in data set [9] and in data set [10] was “metabolite_detected” each time. The Drug metabolism entry in data set [11] is “metabolite_detected”; in data set [12], “metabolite_detected”; in data set [14], “metabolite_detected”; in data set [15], “metabolite_not_detected”; in [16], “metabolite_not_detected”; in [20], “metabolite_detected”. For the same molecule, the figures for the Drug metabolism result in [21], in data set [22] and in data set [24] were “metabolite_detected”, “metabolite_not_detected” and “metabolite_detected”, respectively. In addition, the Vmax/Km in [2] amounted to 644.6 µL/min/mg; in data set [3], 595 µL/min/mg; in data set [23], 129.4 µL/min/mg. In addition, the Vmax in [5] came to 6.51 nmol/min/mg; in [7], 0.59 nmol/min/mg; in data set [13], 0.44 nmol/min/mg; in [18], 2.12 nmol/min/mg; in [19] it was 0.25 nmol/min/mg. For the same molecule, the Km in data set [17] worked out at 12.5 µM.
